ChEMBL document CHEMBL1147403, “MexAB-OprM specific efflux pump inhibitors in Pseudomonas aeruginosa. Part 3: Optimization of potency in the pyridopyrimidine series through the application of a pharmacophore model” (2004)

Legend:
Format in all cases: functional
[1] = test system: Pseudomonas aeruginosa; test: Minimum inhibitory concentration against Pseudomonas aeruginosa in presence of aztreonam substrate and with out human serum albumin, (100% growth inhibition)
Procedure, shortened: (§1)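 Potentiation of aztreonam, a MexAB-OprM substrate, against P. aeruginosa PAM1723 (MexAB-OprM overexpressed; MexCD-OprJ and MexEF-OprN genetically disrupted). Run without HSA and with 0.125% human serum albumin. Value is the inhibitor concentration (µg/mL) giving 8-fold potentiation (MPC8).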

[2] = test system: Pseudomonas aeruginosa; test: Minimum inhibitory concentration Pseudomonas aeruginosa in presence of LVFX substrate, (100% growth inhibition)
Procedure, shortened: (§2)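 Potentiation of levofloxacin (LVFX), a MexAB-OprM substrate, against P. aeruginosa PAM1723 (MexAB-OprM overexpressed; MexCD-OprJ and MexEF-OprN genetically disrupted). Value is the inhibitor concentration (µg/mL) giving 4-fold (MPC4) or 8-fold (MPC8) potentiation.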

[3] = species on record: Rattus norvegicus; test: Serum protein binding of compound was evaluated using rat serum
[4] = test system: Pseudomonas aeruginosa; test: Minimum inhibitory concentration against Pseudomonas aeruginosa in presence of LVFX substrate, (100% growth inhibition); procedure, shortened: as §2
[5] = test system: Pseudomonas aeruginosa; test: Intrinsic antibacterial activity against Pseudomonas aeruginosa
Procedure, shortened: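 Tested alone for antibacterial activity against P. aeruginosa PAM1723, a strain that overexpresses the MexAB-OprM pump and has MexCD-OprJ and MexEF-OprN genetically disrupted; MIC in µg/mL.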

[6] = test system: Pseudomonas aeruginosa; test: Minimum inhibitory concentration against Pseudomonas aeruginosa in presence of aztreonam substrate and with 0.125% human serum albumin, (100% growth inhibition); procedure, shortened: as §1
[7] = test system: Pseudomonas aeruginosa; test: Minimum concentration of inhibitor required to reduce (potentiate) the activity of antibacterial drug aztreonam by 8-fold in absence of human serum using Pseudomonas aeruginosa, value reported is for 100% growth inhibition; procedure, shortened: as §1

Row | Structure (SMILES) | MPC8 [1] | MPC4 [2] | Binding [3] | MPC8 [4] | MIC [5] | MPC8 [6] | MPC8 [7]
1 | CC(C)c1csc(CCc2ccn3c(=O)c(/C=C/C(=O)O)c(N4CC[C@@H](N(C)C)C4)nc3c2)n1 | 128 µg/mL | 8 µg/mL | 69.3% | 128 µg/mL | > 320 µg/mL | 64 µg/mL | –
2 | CCC(CC)Nc1nc2cc(CCc3nc(C(C)C)cs3)ccn2c(=O)c1/C=C/C(=O)O | 128 µg/mL | 32 µg/mL | – | >128 µg/mL | > 320 µg/mL | 128 µg/mL | –
3 | CC(C)c1csc(CCc2ccn3c(=O)c(/C=C/C(=O)O)c(N4CCC(N(C)C)CC4)nc3c2)n1 | 128 µg/mL | 32 µg/mL | – | >128 µg/mL | > 320 µg/mL | 128 µg/mL | –
4 | CC(C)c1csc(CCc2ccn3c(=O)c(/C=C/C(=O)O)c(NCC4CCCCC4)nc3c2)n1 | >64 µg/mL | 8 µg/mL | – | >64 µg/mL | > 320 µg/mL | >64 µg/mL | –
5 | CC(C)c1csc(CCc2ccn3c(=O)c(/C=C/C(=O)O)c(N[C@H]4CC[C@H](O)CC4)nc3c2)n1 | >64 µg/mL | 16 µg/mL | – | >64 µg/mL | > 320 µg/mL | >64 µg/mL | –
6 | CC(C)c1csc(CCc2ccn3c(=O)c(/C=C/C(=O)O)c(N4CCOCC4)nc3c2)n1 | 16 µg/mL | 2 µg/mL | 92% | 16 µg/mL | > 320 µg/mL | 32 µg/mL | –
7 | CC(C)c1csc(CCc2ccn3c(=O)c(/C=C/C(=O)O)c(NCc4ccccn4)nc3c2)n1 | 32 µg/mL | 16 µg/mL | – | 128 µg/mL | > 320 µg/mL | 32 µg/mL | –
8 | CC(C)c1csc(CCc2ccn3c(=O)c(/C=C/C(=O)O)c(N4CCCC(CO)C4)nc3c2)n1 (stereo not drawn) | 16 µg/mL | 2 µg/mL | 91.5% | 16 µg/mL | > 320 µg/mL | 16 µg/mL | –
9 | CC(C)c1csc(CCc2ccn3c(=O)c(/C=C/C(=O)O)c(N4CCCCC4)nc3c2)n1 | 4 µg/mL | 0.5 µg/mL | – | 4 µg/mL | > 320 µg/mL | 8 µg/mL | –
10 | CC(C)c1csc(CCc2ccn3c(=O)c(/C=C/C(=O)O)c(N4CCCCC4CO)nc3c2)n1 (stereo not drawn) | 64 µg/mL | 8 µg/mL | – | 64 µg/mL | > 320 µg/mL | 64 µg/mL | –
11 | CC(C)c1csc(CCc2ccn3c(=O)c(/C=C/C(=O)O)c(N4CCC(CO)CC4)nc3c2)n1 | 16 µg/mL | 1 µg/mL | – | 8 µg/mL | > 320 µg/mL | 16 µg/mL | –
12 | CCCC(CC)Nc1nc2cc(CCc3nc(C(C)C)cs3)ccn2c(=O)c1/C=C/C(=O)O (stereo not drawn) | 32 µg/mL | 2 µg/mL | – | 16 µg/mL | > 320 µg/mL | 32 µg/mL | –
13 | CC(C)c1csc(CCc2ccn3c(=O)c(C#CC(=O)O)c(N4CCOCC4)nc3c2)n1 | 8 µg/mL | 2 µg/mL | – | 16 µg/mL | > 320 µg/mL | 16 µg/mL | –
14 | CCCNc1nc2cc(CCc3nc(C(C)C)cs3)ccn2c(=O)c1/C=C/C(=O)O | >32 µg/mL | 8 µg/mL | – | >32 µg/mL | > 320 µg/mL | 32 µg/mL | –
15 | CC(C)c1csc(CCc2ccn3c(=O)c(/C=C/C(=O)O)c(NCCc4ccc(F)cc4)nc3c2)n1 | – | 8 µg/mL | – | >32 µg/mL | > 320 µg/mL | >32 µg/mL | >32 µg/mL
16 | CC(C)c1csc(CCc2ccn3c(=O)c(/C=C/C(=O)O)c(N4CCN(C)CC4)nc3c2)n1 | 16 µg/mL | 8 µg/mL | 67.8% | 32 µg/mL | > 320 µg/mL | 32 µg/mL | –

Row | Structure (SMILES) | MPC8 [1] | MPC4 [2] | Binding [3] | MPC8 [4] | MIC [5] | MPC8 [6] | MPC8 [7]
17 | CC(C)c1csc(CCc2ccn3c(=O)c(/C=C/c4nn[nH]n4)c(N4CCCC(O)C4)nc3c2)n1 (stereo not drawn) | 4 µg/mL | 0.5 µg/mL | – | 4 µg/mL | > 320 µg/mL | 4 µg/mL | –
18 | CC(C)c1csc(CCc2ccn3c(=O)c(/C=C/C(=O)O)c(N4CCCN(C)CC4)nc3c2)n1 | 128 µg/mL | 8 µg/mL | – | 128 µg/mL | > 320 µg/mL | 128 µg/mL | –
19 | CC(C)c1csc(CCc2ccn3c(=O)c(-c4nnn[nH]4)cnc3c2)n1 | 16 µg/mL | >16 µg/mL | 81.5% | >16 µg/mL | > 320 µg/mL | 16 µg/mL | –
20 | CC(C)Nc1nc2cc(CCc3nc(C(C)C)cs3)ccn2c(=O)c1/C=C/C(=O)O | 64 µg/mL | 8 µg/mL | 82.1% | 64 µg/mL | > 320 µg/mL | 64 µg/mL | –
21 | CC(C)c1csc(/C=C/c2cccc(NC(=O)Cc3ccccc3C(=O)O)c2)n1 | 2 µg/mL | 1 µg/mL | >98% | 2 µg/mL | > 320 µg/mL | 16 µg/mL | –
22 | CC(C)c1csc(CCc2ccn3c(=O)c(/C=C/C(=O)O)c(N4CCCC(N(C)C)C4)nc3c2)n1 (stereo not drawn) | >128 µg/mL | 8 µg/mL | – | 128 µg/mL | > 320 µg/mL | 128 µg/mL | –
23 | CC(C)c1csc(CCc2ccn3c(=O)c(CCC(=O)O)c(N4CCCC(O)C4)nc3c2)n1 (stereo not drawn) | >128 µg/mL | 32 µg/mL | – | >128 µg/mL | > 320 µg/mL | – | –
24 | CC(C)c1csc(CCc2ccn3c(=O)c(/C=C/C(=O)O)c(NCCc4ccncc4)nc3c2)n1 | 16 µg/mL | 8 µg/mL | – | 64 µg/mL | > 320 µg/mL | 32 µg/mL | –
25 | CC(C)c1csc(CCc2ccn3c(=O)c(/C=C/C(=O)O)c(N4CCC(OC(N)=O)CC4)nc3c2)n1 | 16 µg/mL | 2 µg/mL | – | 16 µg/mL | > 320 µg/mL | 16 µg/mL | –
26 | CC(C)c1csc(CCc2ccn3c(=O)c(/C=C/C(=O)O)c(N4CCC(O)C4)nc3c2)n1 (stereo not drawn) | 32 µg/mL | 4 µg/mL | – | 32 µg/mL | > 320 µg/mL | 32 µg/mL | –
27 | CC(C)c1csc(CCc2ccn3c(=O)c(/C=C/C(=O)O)c(N4CCCC4)nc3c2)n1 | 8 µg/mL | 2 µg/mL | – | 8 µg/mL | > 320 µg/mL | 8 µg/mL | –
28 | CC(C)c1csc(CCc2ccn3c(=O)c(/C=C/C(=O)O)c(N4CCC(O)CC4)nc3c2)n1 | 16 µg/mL | 1 µg/mL | – | 8 µg/mL | > 320 µg/mL | 16 µg/mL | –
29 | CC(C)c1csc(CCc2ccn3c(=O)c(/C=C/C(=O)O)c(N4CCCC(OC(N)=O)C4)nc3c2)n1 (stereo not drawn) | 32 µg/mL | 1 µg/mL | 91.2% | 8 µg/mL | > 320 µg/mL | 16 µg/mL | –
30 | CC(C)c1csc(CCc2ccn3c(=O)c(/C=C/C(=O)O)c(N4CCCC(O)C4)nc3c2)n1 (stereo not drawn) | 8 µg/mL | 0.5 µg/mL | 82.1% | 8 µg/mL | > 320 µg/mL | 16 µg/mL | –
31 | CC(C)c1csc(CCc2ccn3c(=O)c(/C=C/C(=O)O)c(N[C@H](CO)[C@@H](O)c4ccccc4)nc3c2)n1 (single isomer, unassigned) | 64 µg/mL | 8 µg/mL | – | 64 µg/mL | > 320 µg/mL | 64 µg/mL | –
